# Measured values collected from several papers.
# Organism: Plasmodium falciparum
# Effect on: parasite growth
# Notes: blood stage
Compound,technique,strain,time,quantity,value
COC1=CC(c2ccc[nH]2)=N/C1=C\c1cc(Cc2ccc(OC)cc2)c(-c2ccc(OC)cc2)[nH]1,SYBR Green,D6,72 h,IC50,89 nM
CCc1nnc(-c2ccc3ccn(CC(=O)Nc4cc(OC)c(OC)c(OC)c4)c3c2)o1,,DD2,72 h,EC50,194 nM
Cc1ccc(N(CC2=NCCN2)c2cccc(O)c2)cc1,SYBR Green,3D7,,IC50,1790 nM
CCN(CC)CCCC(C)Nc1ccnc2cc(Cl)ccc12 (stereo not drawn),,3D7,,EC50,8 nM
Cc1ccc(N(C)c2ccc(NC(=O)CN(C)c3ccccc3N3CCCC3=O)c(F)c2)cc1,,3D7,72 h,EC50,3 nM
COc1cc(/C=C/c2cc(/C=C/c3ccc(O)c(OC)c3)n(-c3cccc([N+](=O)[O-])c3)n2)ccc1O,,3D7,,EC50,820 nM
CO[C@H]1/C=C/O[C@@]2(C)Oc3c(C)c(O)c4c(O)c(c(/C=N/N5CCN(C6CCCC6)CC5)c(O)c4c3C2=O)NC(=O)/C(C)=C\C=C\[C@H](C)[C@H](O)[C@@H](C)[C@@H](O)[C@@H](C)[C@H](OC(C)=O)[C@@H]1C,,NF54,,IC50,240 nM
Cc1ccc(Oc2ccc(NC(=O)COc3ccccc3N3CCCC3=O)cc2)cc1,,3D7,72 h,EC50,1570 nM
COC1=CC(c2ccc[nH]2)=N/C1=C\c1[nH]c(C)cc1Cc1ccc(OC(F)(F)F)cc1,SYBR Green,D6,72 h,IC50,2.48 nM
N#Cc1ccc(Oc2ccc(NC(=O)CNc3ccccc3N3CCCC3=O)cc2)cc1,,3D7,72 h,EC50,1400 nM
COc1cc(/C=C/C(=O)C(=Cc2ccc([N+](=O)[O-])cc2)C(=O)/C=C/c2ccc(O)c(OC)c2)ccc1O,,3D7,,EC50,2770 nM
Cc1ccc(Oc2ccc(NC(=O)CNc3ccccc3N3CCCCC3=O)cc2)cc1,,3D7,72 h,EC50,2500 nM
COC1=CC(c2ccc[nH]2)=N/C1=C\c1[nH]c(-c2ccccc2)cc1-c1ccccc1,SYBR Green,D6,72 h,IC50,16.6 nM
CC(C)N(c1ccc(C#N)cc1)c1ccc(NC(=O)CN(C)c2ccccc2N2CCCC2=O)c(F)c1,,3D7,72 h,EC50,44 nM
COc1cc(C=C(C(=O)/C=C/c2ccc(O)c(OC)c2)C(=O)/C=C/c2ccc(O)c(OC)c2)ccc1O,,3D7,,EC50,1790 nM
CNCC[C@H](Oc1cccc2ccccc12)c1cccs1,,NF54,,IC50,706 nM
Cc1nnc(-c2ccc3ccn(CC(=O)Nc4cccnc4)c3c2)o1,,3D7,72 h,EC50,4250 to 4780 nM
COC1=CC(c2ccc[nH]2)=N/C1=C\c1cc(Cc2ccc(OC(F)(F)F)cc2)c(C)[nH]1,SYBR Green,D6,72 h,IC50,3.17 nM
Cc1ccc(N(C)c2ccc(NC(=O)CN(C)c3ccccc3N3CCCC3=O)cn2)cc1,,3D7,72 h,EC50,13 nM
CCC1=C(CC)/C(=C/c2cc(-c3ccc(OC(F)(F)F)cc3)c(C)[nH]2)N=C1c1ccc[nH]1,SYBR Green,D6,72 h,IC50,> 2500 nM
CC(C)N(c1ccc(NC(=O)CN(C)c2ccccc2N2CCCC2=O)cc1)c1ccc(Cl)c(F)c1,,3D7,72 h,EC50,39 nM
CCC1=C(CC)/C(=C/c2cc(Cc3ccc(Cl)cc3)c(C)[nH]2)N=C1c1ccc[nH]1,SYBR Green,D6,72 h,IC50,343 nM
COc1cc(/C=C/c2cc(/C=C/c3ccc(O)c(OC)c3)n(-c3ccc(Cl)cc3Cl)n2)ccc1O,,3D7,,EC50,3290 nM
C[C@H]1Cc2c([nH]c3cc(Cl)c(F)cc23)[C@@]2(N1)C(=O)Nc1ccc(Cl)cc12,,3D7,72 h,EC50,0.7 nM
COC1=CC(c2ccc[nH]2)=N/C1=C\c1[nH]c(-c2ccc(OC)cc2)cc1-c1ccc(OC)cc1,SYBR Green,D6,72 h,IC50,31.2 nM
COc1cc(/C=C2\CCC/C(=C\c3ccc(O)c(OC)c3)C2=O)ccc1O,,3D7,,EC50,200 nM
Cc1cc2ccc(-c3cnn(C)c3)cc2n1CC(=O)Nc1ccccc1Cl,,3D7,72 h,EC50,603 nM
CCOC1=CC(c2ccc[nH]2)=N/C1=C\c1cc(Cc2ccc(OC(F)(F)F)cc2)c(C)[nH]1,SYBR Green,D6,72 h,IC50,6.89 nM
CCN(c1ccc(C)cc1)c1ccc(NC(=O)CN(C)c2ccccc2N2CCCC2=O)cn1,,3D7,72 h,EC50,4 nM
CCN(CC)CCOc1ccc2c(c1)C(=O)c1cc(OCCN(CC)CC)ccc1-2,SYBR Green,3D7,,IC50,1540 nM
